Measured values reported in ChEMBL document CHEMBL1155689, “Evaluation of the total peroxyl radical-scavenging capacity of flavonoids: structure-activity relationships” (J Nat Prod, 2000).

assay: Antioxidant scavenging activity against 2,2'-azobis-amidinopropane-induced peroxyl radicals assessed as total oxyradical scavenging capacity relative to Trolox; format: physicochemical
In short: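 Uses the same ABAP/KMBA ethylene-GC assay: 39 °C, 0.1 mM KMBA, 10 mM ABAP, pH 7.4 phosphate, 60-min time course. TOSC comes from the areas under the kinetic curves, and rTOSC from the slope of TOSC against concentration. Comparative TOSC (cTOSC) expresses each rTOSC relative to the Trolox benchmark.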

Structure (SMILES)	Activity
COc1cc(-c2cc(=O)c3c(O)c(OC)c(OC)c(OC)c3o2)ccc1O	0.81
O=c1c(O)c(-c2ccc(O)c(O)c2)oc2cc(O)cc(O)c12 [QUERCETIN]	7.17

Other lines, results leading:

Activity	Structure (SMILES)
1.52	COc1cc(-c2cc(=O)c3c(O)c(O)c(OC)c(OC)c3o2)ccc1O
0.28	COc1ccc(-c2oc3cc(OC)c(OC)c(O)c3c(=O)c2OC)cc1OC [ARTEMETIN]
5.15	C[C@@H]1O[C@@H](OC[C@H]2O[C@@H](Oc3c(-c4ccc(O)c(O)c4)oc4cc(O)cc(O)c4c3=O)[C@H](O)[C@@H](O)[C@@H]2O)[C@H](O)[C@H](O)[C@H]1O [RUTIN]

assay: Antioxidant scavenging activity against 2,2'-azobis-amidinopropane-induced peroxyl radicals assessed as total oxyradical scavenging capacity; format: physicochemical; design: unit not given here
In short: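 Peroxyl radicals from thermal homolysis of ABAP at 39 °C, with 0.1 mM KMBA and 10 mM ABAP (final) in 100 mM potassium phosphate, pH 7.4. Ethylene in the headspace was measured by GC at 12-min intervals over 60 min. TOSC = 100 − (∫sample/∫control area × 100). rTOSC is the slope of the TOSC vs concentration regression within the linear range.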

Structure (SMILES)	Activity
COc1cc(-c2cc(=O)c3c(O)c(OC)c(OC)c(OC)c3o2)ccc1O	4.53
O=c1c(O)c(-c2ccc(O)c(O)c2)oc2cc(O)cc(O)c12 [QUERCETIN]	40.32
Cc1c(C)c2c(c(C)c1O)CCC(C)(C(=O)O)O2 (stereo unspecified) [TROLOX]	5.62

Further lines, results first:

Activity	Structure (SMILES)
8.53	COc1cc(-c2cc(=O)c3c(O)c(O)c(OC)c(OC)c3o2)ccc1O
1.55	COc1ccc(-c2oc3cc(OC)c(OC)c(O)c3c(=O)c2OC)cc1OC [ARTEMETIN]
28.96	C[C@@H]1O[C@@H](OC[C@H]2O[C@@H](Oc3c(-c4ccc(O)c(O)c4)oc4cc(O)cc(O)c4c3=O)[C@H](O)[C@@H](O)[C@@H]2O)[C@H](O)[C@H](O)[C@H]1O [RUTIN]
